Measurements reported in ChEMBL document CHEMBL2331327, “Bioactive abietane and ent-kaurane diterpenoids from Isodon tenuifolius” (J Nat Prod, 2013).
Blank lines part the entries; values can stand above or below the compound they belong to. Residues, ends and D or L forms follow the SMILES beside them. *: point of attachment. Cbz = O=C(OCc1ccccc1)*

How the values were obtained:
RAW264.7 [1] = assay: Cytotoxicity against mouse RAW264.7 cells assessed as inhibition of cell viability after 18 hrs by MTS assay; format: cell-based; conditions: raw264.7, 18 h
How it was run: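 RAW264.7 cells seeded at 2 × 10^5 cells/well and preincubated 24 h, then exposed to compounds (DMSO solutions) at given concentrations for 18 h. MTS added for 4 h and absorbance read at 490 nm. Viability expressed relative to untreated cells as 100%.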

RAW264.7 [2] = assay: Inhibition of nitric oxide production in LPS-stimulated mouse RAW264.7 cells measured after 18 hrs by Griess reagent based multilabel plate reader analysis; format: functional, cell-based; conditions: RAW264.7, 18 h
How it was run: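 RAW264.7 macrophages in RPMI 1640 with 10% FBS at 2 × 10^5 cells/well, preincubated 24 h at 37 °C, 5% CO2. Then 18 h with 1 μg/mL LPS plus serial dilutions of compound (DMSO stock diluted in medium; top concentration 25 μM). Supernatant mixed 1:1 with Griess reagent, 5 min, absorbance at 570 nm, in triplicate. MG-132 as positive control.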

SW480 = assay: Cytotoxicity against human SW480 cells assessed as inhibition of cell viability after 48 hrs by MTT assay; format: functional, cell-based; conditions: SW480, 48 h
How it was run: (§1)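 Cells grown in RPMI-1640 or DMEM with 10% FBS, 37 °C, 5% CO2. Adherent lines seeded at 1 × 10^5 cells/mL and allowed 12 h to attach; suspension cells seeded just before dosing. Compounds tested at various concentrations in triplicate for 48 h; cisplatin and paclitaxel as positive controls. MTT added for 4 h at 37 °C, then lysis in 20% SDS−50% DMF and OD read at 595 nm. IC50 by Reed and Muench method.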

MCF7 = assay: Cytotoxicity against human MCF7 cells assessed as inhibition of cell viability after 48 hrs by MTT assay; format: functional, cell-based; conditions: MCF7, 48 h; how it was run: as §1
A549 = assay: Cytotoxicity against human A549 cells assessed as inhibition of cell viability after 48 hrs by MTT assay; format: functional, cell-based; conditions: A549, 48 h; how it was run: as §1
HL-60 = assay: Cytotoxicity against human HL60 cells assessed as inhibition of cell viability after 48 hrs by MTT assay; format: functional, cell-based; conditions: HL-60, 48 h; how it was run: as §1
SMMC-7721 = assay: Cytotoxicity against human SMMC7721 cells assessed as inhibition of cell viability after 48 hrs by MTT assay; format: functional, cell-based; conditions: SMMC-7721, 48 h; how it was run: as §1

IC50 (RAW264.7 [2]): > 25 µM
SMILES: C=C1[C@@H]2C[C@H](O)[C@@H]3[C@@](CC(=O)[C@@H]4C(C)(C)[C@@H](O)C[C@H](OC(C)=O)[C@]43C)(C2)[C@@H]1O [TENUIFOLIN F]
Activity (RAW264.7 [1]): Non-toxic
IC50 (SW480): > 10 µM
IC50 (MCF7): > 10 µM
IC50 (A549): > 10 µM
IC50 (HL-60): > 10 µM
IC50 (SMMC-7721): > 10 µM

IC50 (RAW264.7 [2]): > 25 µM
SMILES: C=C1[C@@H]2CC(=O)[C@@H]3[C@@](CC(=O)[C@@H]4C(C)(C)[C@@H](O)C[C@H](OC(C)=O)[C@]43C)(C2)[C@@H]1O [TENUIFOLIN H]
Activity (RAW264.7 [1]): Non-toxic
IC50 (SW480): > 10 µM
IC50 (MCF7): > 10 µM
IC50 (A549): > 10 µM
IC50 (HL-60): > 10 µM
IC50 (SMMC-7721): > 10 µM

IC50 (RAW264.7 [2]): > 25 µM
SMILES: COC[C@H]1C(=O)[C@]23C[C@H]1C[C@H](OC(C)=O)[C@H]2[C@]1(C)[C@@H](OC(C)=O)C[C@H](O)C(C)(C)[C@H]1C(=O)[C@@H]3O [TENUIFOLIN M]
Activity (RAW264.7 [1]): Non-toxic
IC50 (SW480): > 10 µM
IC50 (MCF7): > 10 µM
IC50 (A549): > 10 µM
IC50 (HL-60): 4.4 µM
IC50 (SMMC-7721): > 10 µM

IC50 (RAW264.7 [2]): > 25 µM
SMILES: C=C1[C@@H]2C[C@H](OC(C)=O)[C@@H]3[C@](C2)(C(=O)C[C@@H]2C(C)(C)[C@@H](O)C[C@H](OC(C)=O)[C@]23C)[C@@H]1OC(C)=O [TENUIFOLIN C]
Activity (RAW264.7 [1]): Non-toxic
IC50 (SW480): > 10 µM
IC50 (MCF7): > 10 µM
IC50 (A549): > 10 µM
IC50 (HL-60): > 10 µM
IC50 (SMMC-7721): > 10 µM

IC50 (RAW264.7 [2]): > 25 µM
SMILES: C=C1[C@@H]2C[C@H](O)[C@H]3[C@@]4(C)[C@H](C[C@H](OC(C)=O)[C@]3(C2)[C@@H]1O)C(C)(C)[C@@H](OC(C)=O)C[C@@H]4O [ADENANTHIN E]
Activity (RAW264.7 [1]): Non-toxic
IC50 (SW480): > 10 µM
IC50 (MCF7): > 10 µM
IC50 (A549): > 10 µM
IC50 (HL-60): > 10 µM
IC50 (SMMC-7721): > 10 µM

IC50 (RAW264.7 [2]): > 25 µM
SMILES: C=C1[C@@H]2C[C@H](OC(C)=O)[C@H]3[C@]4(C)[C@@H](OC(C)=O)C[C@H](O)C(C)(C)[C@H]4C[C@H](O)[C@]3(C2)[C@@H]1O [TENUIFOLIN D]
Activity (RAW264.7 [1]): Non-toxic
IC50 (SW480): > 10 µM
IC50 (MCF7): > 10 µM
IC50 (A549): > 10 µM
IC50 (HL-60): > 10 µM
IC50 (SMMC-7721): > 10 µM

IC50 (RAW264.7 [2]): > 25 µM
SMILES: C=C1[C@@H]2C[C@H](OC(C)=O)[C@@H]3[C@@](CC(=O)[C@@H]4C(C)(C)[C@@H](O)C[C@H](O)[C@]43C)(C2)[C@@H]1O [TENUIFOLIN G]
Activity (RAW264.7 [1]): Non-toxic
IC50 (SW480): > 10 µM
IC50 (MCF7): > 10 µM
IC50 (A549): > 10 µM
IC50 (HL-60): > 10 µM
IC50 (SMMC-7721): > 10 µM

IC50 (RAW264.7 [2]): 8.8 µM
SMILES: C=C1C(=O)[C@@]23CC(=O)[C@@H]4C(C)(C)[C@@H](OC(C)=O)CC[C@@]4(C)[C@@H]2[C@@H](O)[C@H](O)[C@@H]1C3 [TENUIFOLIN J]
Activity (RAW264.7 [1]): Non-toxic
IC50 (SW480): > 10 µM
IC50 (MCF7): > 10 µM
IC50 (A549): > 10 µM
IC50 (HL-60): 3.8 µM
IC50 (SMMC-7721): 6.3 µM

SMILES: CC(=O)O[C@H]1C(=O)[C@@]2(C)[C@H]([C@H](OC(=O)c3ccccc3)[C@]3(O)C[C@H](OC(=O)[C@H](O)[C@@H](NC(=O)c4ccccc4)c4ccccc4)C(C)=C1C3(C)C)[C@]1(OC(C)=O)CO[C@@H]1C[C@@H]2O [PACLITAXEL]
IC50 (SW480): 0.15 µM
IC50 (MCF7): < 0.008 µM
IC50 (A549): < 0.008 µM
IC50 (HL-60): < 0.008 µM
IC50 (SMMC-7721): < 0.008 µM

IC50 (RAW264.7 [2]): 5.7 µM
SMILES: C=C1C(=O)[C@@]23CC(=O)[C@@H]4C(C)(C)[C@@H](OC(C)=O)C[C@H](O)[C@@]4(C)[C@@H]2[C@@H](O)C[C@@H]1C3 [INFLEXARABDONIN E]
Activity (RAW264.7 [1]): Non-toxic
IC50 (SW480): 4.6 µM
IC50 (MCF7): 4.8 µM
IC50 (A549): 6.8 µM
IC50 (HL-60): 1.7 µM
IC50 (SMMC-7721): 2.2 µM

IC50 (RAW264.7 [2]): > 25 µM
SMILES: C=C1[C@@H]2C[C@H](OC(C)=O)[C@H]3[C@]4(C)[C@@H](OC(C)=O)C[C@H](O)C(C)(C)[C@H]4C(=O)[C@H](OC(C)=O)[C@]3(C2)[C@@H]1O [ADENANTHIN J]
Activity (RAW264.7 [1]): Non-toxic
IC50 (SW480): > 10 µM
IC50 (MCF7): > 10 µM
IC50 (A549): > 10 µM
IC50 (HL-60): > 10 µM
IC50 (SMMC-7721): > 10 µM

IC50 (RAW264.7 [2]): 5.8 µM
SMILES: C=C1C(=O)[C@@]23CC(=O)[C@@H]4C(C)(C)[C@@H](O)C[C@H](O)[C@@]4(C)[C@@H]2[C@@H](OC(C)=O)C[C@@H]1C3 [TENUIFOLIN I]
Activity (RAW264.7 [1]): Non-toxic
IC50 (SW480): 4.3 µM
IC50 (MCF7): 3 µM
IC50 (A549): 4.5 µM
IC50 (HL-60): 0.8 µM
IC50 (SMMC-7721): 1.9 µM

IC50 (RAW264.7 [2]): > 25 µM
SMILES: CC(C)c1cc2c3c(c1)[C@H](O)C[C@H]1[C@](C)(CO)CC[C@H](O2)[C@]31C [ISOABIETENIN A]
Activity (RAW264.7 [1]): Non-toxic
IC50 (SW480): > 10 µM
IC50 (MCF7): > 10 µM
IC50 (A549): > 10 µM
IC50 (HL-60): > 10 µM
IC50 (SMMC-7721): > 10 µM

IC50 (RAW264.7 [2]): > 25 µM
SMILES: C=C1[C@@H]2C[C@H](O)[C@H]3[C@]4(C)CC[C@H](O)C(C)(C)[C@H]4CC[C@]3(C2)[C@@H]1O [TENUIFOLIN B]
Activity (RAW264.7 [1]): Non-toxic
IC50 (SW480): > 10 µM
IC50 (MCF7): > 10 µM
IC50 (A549): > 10 µM
IC50 (HL-60): > 10 µM
IC50 (SMMC-7721): > 10 µM

IC50 (RAW264.7 [2]): 3.8 µM
SMILES: C=C1C(=O)[C@]23C[C@H]1C[C@H](OC(C)=O)[C@H]2[C@]1(C)[C@@H](OC(C)=O)C[C@H](O)C(C)(C)[C@H]1C[C@@H]3OC(C)=O [ADENANTHIN C]
Activity (RAW264.7 [1]): Non-toxic
IC50 (SW480): 5.1 µM
IC50 (MCF7): 4.8 µM
IC50 (A549): > 10 µM
IC50 (HL-60): 1.8 µM
IC50 (SMMC-7721): 3.2 µM

IC50 (RAW264.7 [2]): 10.8 µM
SMILES: C=C(C=O)[C@H]1C[C@@H](OC(C)=O)[C@H]2[C@@](O)(C1)[C@H](OC(C)=O)C(=O)[C@H]1C(C)(C)[C@H](O)C[C@@H](OC(C)=O)[C@@]12C [ISOABIETENIN C]
Activity (RAW264.7 [1]): Non-toxic
IC50 (SW480): > 10 µM
IC50 (MCF7): > 10 µM
IC50 (A549): > 10 µM
IC50 (HL-60): 4.7 µM
IC50 (SMMC-7721): > 10 µM

IC50 (RAW264.7 [2]): 0.15 µM
SMILES: CC(C)C[C@@H](C=O)NC(=O)[C@H](CC(C)C)NC(=O)[C@H](CC(C)C)NC(=O)OCc1ccccc1 [MG-132] (Cbz-Leu-Leu-Leu-aldehyde)

IC50 (RAW264.7 [2]): > 25 µM
SMILES: COC[C@@H]1C(=O)[C@]23C[C@H]1C[C@H](OC(C)=O)[C@H]2[C@@]1(C)[C@H](C(=O)[C@@H]3O)C(C)(C)[C@@H](O)C[C@@H]1O [TENUIFOLIN L]
Activity (RAW264.7 [1]): Non-toxic
IC50 (SW480): > 10 µM
IC50 (MCF7): > 10 µM
IC50 (A549): > 10 µM
IC50 (HL-60): > 10 µM
IC50 (SMMC-7721): > 10 µM

IC50 (RAW264.7 [2]): > 25 µM
SMILES: CC(C)[C@@]1(O)CC(=O)C2=C(C1)[C@H](O)C[C@H]1[C@](C)(CO)CCC[C@]21C [ISOABIETENIN B]
Activity (RAW264.7 [1]): Non-toxic
IC50 (SW480): > 10 µM
IC50 (MCF7): > 10 µM
IC50 (A549): > 10 µM
IC50 (HL-60): > 10 µM
IC50 (SMMC-7721): > 10 µM

IC50 (RAW264.7 [2]): > 25 µM
SMILES: C=C1[C@@H]2C[C@H](O)[C@H]3[C@]4(C)CC[C@H](O)C(C)(C)[C@H]4C(=O)C[C@]3(C2)[C@@H]1O [TENUIFOLIN E]
Activity (RAW264.7 [1]): Non-toxic
IC50 (SW480): > 10 µM
IC50 (MCF7): > 10 µM
IC50 (A549): > 10 µM
IC50 (HL-60): > 10 µM
IC50 (SMMC-7721): > 10 µM

IC50 (RAW264.7 [2]): 6.9 µM
SMILES: C=C1C(=O)[C@@]23CC[C@@H]4C(C)(C)[C@H](O)CC[C@@]4(C)[C@@H]2[C@@H](O)C[C@@H]1C3 [TENUIFOLIN A]
Activity (RAW264.7 [1]): Non-toxic
IC50 (SW480): > 10 µM
IC50 (MCF7): > 10 µM
IC50 (A549): > 10 µM
IC50 (HL-60): 4.7 µM
IC50 (SMMC-7721): 7.4 µM
